Results reported in PMC7191207 (Heliyon, 2020).
Like-named read-outs stand apart in the source and are kept apart here.

Experiments:
[1] = Calculated hepatic extraction ratio; conditions: low (<0.3)
[2] = type: in vivo, human; conditions: oral 800 mg daily
Procedure, shortened: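 Plasma from patients on oral 800 mg daily for at least one week, excluding combined TKI therapy; blood centrifuged at 3000 rpm, plasma stored at -20 °C. Free fraction by rapid equilibrium dialysis (8000 Da cut-off) against PBS at 37 °C, 250 rpm, 6 h, in technical duplicates. Quantified by C18 HPLC with positive-ESI MRM, erlotinib internal standard, calibration 5–1000 ng/mL.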

albumin = conditions: mainly bound to albumin; cited from earlier work
renal cancer patients = renal cancer patients in clinical trials, up; cited from earlier work
[3] = Stability tests of QC samples in pooled human plasma; type: physicochemical; conditions: for degradation of QC samples: QC low, medium and high
Procedure, shortened: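 QC samples (12, 120, 900 ng/mL) spiked into pooled human plasma in triplicate, then held at bench top, in the autosampler, or 1 month at -80 °C. Extraction: diethyl ether liquid-liquid, dried under nitrogen at 37 °C, reconstituted in mobile phase. Analysis: C18 LC-MS/MS with positive ESI MRM (438.3/357.2) against a 1/x2-weighted calibration (5–1000 ng/mL). Accuracy = measured/nominal × 100%.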

calculated hepatic extraction ratio [1]: 0.00346 | free drug concentration ([2]; 17 patients' plasma samples, mean ± standard deviation): 5.84 ± 3.02 ng/mL | Plasma free drug concentration (Median ± Interquartile range) ([2]; patients with low albumin level (<40 g/L) (n = 7)): 6.49 ± 3.65 ng/mL | Plasma free drug concentration (Median ± Interquartile range) ([2]; patients with normal albumin level (n = 8)): 4.88 ± 2.71 ng/mL | Plasma free drug concentration (Median ± Interquartile range) ([2]; patients with very low albumin level (<30 g/L) (n = 2)): 3.44 ± 1.32 ng/mL | degradation of QC samples ([3]; 1 month of storage at -80 °C): No significant degradation | Stability, Accuracy (%) from nominal concentration ([3]; Autosampler: extracted samples stored for 14 h at room temperature, 12 ppb): 96.45% | Stability, Accuracy (%) from nominal concentration ([3]; Autosampler: extracted samples stored for 14 h at room temperature, 120 ppb): 96.56% | Stability, Accuracy (%) from nominal concentration ([3]; Autosampler: extracted samples stored for 14 h at room temperature, 900 ppb): 96.02% | Stability, Accuracy (%) from nominal concentration ([3]; Bench Top: plasma samples stored at room temperature for 8h, 12 ppb): 113.11% | Stability, Accuracy (%) from nominal concentration ([3]; Bench Top: plasma samples stored at room temperature for 8h, 120 ppb): 93.21% | Stability, Accuracy (%) from nominal concentration ([3]; Bench Top: plasma samples stored at room temperature for 8h, 900 ppb): 97.02% | Stability, Accuracy (%) from nominal concentration ([3]; Freeze Thaw: three freeze thaw cycles, 12 ppb): 93.79% | Stability, Accuracy (%) from nominal concentration ([3]; Freeze Thaw: three freeze thaw cycles, 120 ppb): 93.50% | Stability, Accuracy (%) from nominal concentration ([3]; Freeze Thaw: three freeze thaw cycles, 900 ppb): 100.49% | Stability, Accuracy (%) from nominal concentration ([3]; Long Term: stored at -80 °C for 1 month, 12 ppb): 100.58% | Stability, Accuracy (%) from nominal concentration ([3]; Long Term: stored at -80 °C for 1 month, 120 ppb): 113.89% | Stability, Accuracy (%) from nominal concentration ([3]; Long Term: stored at -80 °C for 1 month, 900 ppb): 114.23% | degradation of QC samples ([3]; auto sampler conditions): No significant degradation | degradation of QC samples ([3]; bench top conditions): No significant degradation
SMILES: Cc1ccc(Nc2nccc(N(C)c3ccc4c(C)n(C)nc4c3)n2)cc1S(N)(=O)=O [pazopanib, Pazopanib]
plasma protein binding (albumin): > 99.9% | proportion of patients with increases in serum transaminases and bilirubin (renal cancer patients): 40–50% | degradation of QC samples ([3]; three freeze-thaw cycles): did not result in significant degradation
